What all share (format): functional
Assay [1] has as its system Staphylococcus aureus. The experiment in a line: Antibacterial activity was determined against gram positive organism, Staphylococcus aureus UC76. The note with it: Staphylococcus aureus; read-out: MIC. The procedure, abridged:
(§1)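 MIC (µg/mL) by standard microtitration against a panel of 10 Gram-positive and Gram-negative organisms; values averaged from multiple experiments.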

The subject of another assay is Enterococcus faecalis. The experiment in a line: Antibacterial activity was determined against gram positive organism, Streptococcus faecalis MGH-2. The note with it: Enterococcus faecalis; read-out: MIC. Summed up:
as §1

For assay [2], the system named is Streptococcus pyogenes. The experiment in a line: The in vivo potency was determined in female charles river CD-1 mice infected with Streptococcus pyogenes after sc administration. The note with it: Streptococcus pyogenes, sc; read-out: PD50. Summed up: (§2)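 Acute lethal systemic infection in female CD-1 mice, 16 mice per route; single subcutaneous dose given at the time of challenge; median protective dose (PD50, mg/kg) determined.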

Assay [3] concerns Streptococcus pneumoniae. The experiment in a line: Antibacterial activity was determined against gram positive organism, Streptococcus pneumoniae SV-1. The note with it: Streptococcus pneumoniae; read-out: MIC. Summed up:
as §1

In assay [4] the test system is Bacteria. Kind of assay: Antibacterial activity was determined against gram negative organism, Providencia rettgeri. M1771. The settings on record: Bacteria; read-out: MIC. The procedure, abridged: as §1
The subject of assay [5] is Streptococcus pyogenes. The experiment in a line: The in vivo potency was determined in female charles river CD-1 mice infected with Streptococcus pyogenes after peroral administration. The settings on record: Streptococcus pyogenes, po; read-out: PD50. Summed up: (§3)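 Acute lethal systemic infection in female CD-1 mice, 16 mice per route; single dose given orally by gavage at the time of challenge; median protective dose (PD50, mg/kg) determined.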

A further assay concerns Pseudomonas aeruginosa. Kind of assay: Antibacterial activity was determined against gram negative organism, Pseudomonas aeruginosa UI-18. The settings on record: Pseudomonas aeruginosa; read-out: MIC. The procedure, abridged:
as §1

Assay [6] has as its system Escherichia coli. The experiment in a line: The in vivo potency was determined in female charles river CD-1 mice infected with Escherichia coli after sc administration. The note with it: Escherichia coli, sc; read-out: PD50. Summed up: as §2
Assay [7] relates to Streptococcus pneumoniae. Kind of assay: The in vivo potency was determined in female charles river CD-1 mice infected with Streptococcus pneumoniae after sc administration. The note with it: Streptococcus pneumoniae, sc; read-out: PD50. The procedure, abridged: as §2
In the next assay the test system is Klebsiella pneumoniae. The experiment in a line: Antibacterial activity was determined against gram negative organism, Klebsiella pneumoniae MGH-2. The note with it: Klebsiella pneumoniae; read-out: MIC. Summed up: as §1
Assay [8] has as its system Streptococcus pneumoniae. Kind of assay: The in vivo potency was determined in female charles river CD-1 mice infected with Streptococcus pneumoniae after peroral administration. The settings on record: Streptococcus pneumoniae, po; read-out: PD50. Summed up: as §3
Assay [9] deals with Escherichia coli. Kind of assay: The in vivo potency was determined in female charles river CD-1 mice infected with Escherichia coli after peroral administration. The note with it: for ED50: Escherichia coli, po, read-out: PD50. Summed up:
as §3

Assay [10] deals with Staphylococcus aureus. The experiment in a line: Antibacterial activity was determined against gram positive organism, Staphylococcus aureus H228. The note with it: Staphylococcus aureus; read-out: MIC. Summed up:
as §1

The subject of assay [11] is Streptococcus pyogenes. The experiment in a line: Antibacterial activity was determined against gram positive organism, Streptococcus pyogenes C203. The settings on record: Streptococcus pyogenes; read-out: MIC. Summed up: as §1
In assay [12] the test system is Bacteria. Kind of assay: MIC ratio measured as the mean MICs of gram-negative bacteria. The procedure, abridged:
(§4)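 Geometric mean of the microtitration MICs (µg/mL) over the Gram-negative organisms, and separately over the Gram-positive organisms, of the 10-strain panel; individual MICs averaged from multiple experiments.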

Assay [13] deals with Escherichia coli. The experiment in a line: Antibacterial activity was determined against gram negative organism, Escherichia coli vogel. The note with it: Escherichia coli; read-out: MIC. Summed up:
as §1

In the next assay the test system is Enterobacter cloacae. The experiment in a line: Antibacterial activity was determined against gram negative organism, Enterobacter cloacae MA2646. The note with it: Enterobacter cloacae; read-out: MIC.
In assay [14] the target is DNA gyrase (Escherichia coli) (UniProt P0AES6+P0AES4). The experiment in a line: Minimum inhibitory concentration against Escherichia coli DNA-gyrase in supercoiling assay.
For assay [15], the system named is Bacteria. Kind of assay: MIC ratio measured as the mean MICs of gram-positive bacteria. Summed up: as §4

Values after ≈ are worked out from the molar mass of the structure shown.

Consider `O=C(O)c1cn(C2CC2)c2cc(N3CCNCC3)c(F)cc2c1=O` [CIPROFLOXACIN], for which the MIC in the assay with Staphylococcus aureus [1] came out at 0.2 mg/L (≈ 0.604 µM); with Enterococcus faecalis it was 0.8 mg/L (≈ 2.41 µM); with Streptococcus pneumoniae [3], 0.8 mg/L (≈ 2.41 µM); in the assay on Bacteria [4], 0.05 mg/L (≈ 0.151 µM); with Pseudomonas aeruginosa, 0.4 mg/L (≈ 1.21 µM); in the assay with Klebsiella pneumoniae, 0.05 mg/L (≈ 0.151 µM). For the same compound, the MIC was determined as 1.6 mg/L (≈ 4.83 µM) in the assay with Staphylococcus aureus [10] and 0.8 mg/L (≈ 2.41 µM) in the assay on Streptococcus pyogenes [11]. For the same compound, the ED50 is 19 mg/kg with Streptococcus pyogenes [2]; greater than 100 mg/kg in the assay on Streptococcus pyogenes [5]; 0.3 mg/kg in the assay on Escherichia coli [6]; 228 mg/kg in the assay with Streptococcus pneumoniae [7]; greater than 100 mg/kg in the assay on Streptococcus pneumoniae [8]; 1 mg/kg in the assay on Escherichia coli [9].
With `CC1CN(c2cc3c(cc2F)c(=O)c(C(=O)O)cn3C2CC2)CC(C)N1` (stereo not given), the MIC in the assay with Staphylococcus aureus [1] turned out to be 0.05 mg/L (≈ 0.139 µM); in the assay on Enterococcus faecalis, 0.2 mg/L (≈ 0.556 µM); with Streptococcus pneumoniae [3] it was 0.2 mg/L (≈ 0.556 µM); with Bacteria [4], 0.2 mg/L (≈ 0.556 µM); in the assay with Escherichia coli [13], 0.025 mg/L (≈ 0.0696 µM); in the assay with Pseudomonas aeruginosa it was 0.4 mg/L (≈ 1.11 µM). In addition, the MIC with Enterobacter cloacae was 0.025 mg/L (≈ 0.0696 µM); in the assay on Klebsiella pneumoniae, 0.05 mg/L (≈ 0.139 µM); in assay [14] it was 1 mg/L (≈ 2.78 µM); with Staphylococcus aureus [10], 0.2 mg/L (≈ 0.556 µM); with Streptococcus pyogenes [11], 0.2 mg/L (≈ 0.556 µM). Also, the ED50 was 12 mg/kg with Streptococcus pyogenes [2], 15 mg/kg in the assay with Streptococcus pyogenes [5], 0.4 mg/kg in the assay with Escherichia coli [6] and 0.7 mg/kg with Escherichia coli [9]. The Geometric mean MIC over Gram-negative bacteria (µg/mL) with Bacteria [12] was 0.076. The “Geometric mean MIC over Gram-positive bacteria (µg/mL)” value in the assay on Bacteria [15] is on record as 0.15.
On to `Nc1c(F)c(N2CCC(N)C2)cc2c1c(=O)c(C(=O)O)cn2C1CC1` (stereo not given), for which the MIC in the assay on Staphylococcus aureus [1] stood at 0.025 mg/L (≈ 0.0722 µM); in the assay on Enterococcus faecalis it was 0.05 mg/L (≈ 0.144 µM); with Streptococcus pneumoniae [3], 0.025 mg/L (≈ 0.0722 µM); with Bacteria [4] it was 0.05 mg/L (≈ 0.144 µM); in the assay on Escherichia coli [13], 0.013 mg/L (≈ 0.0375 µM); in the assay on Pseudomonas aeruginosa, 0.4 mg/L (≈ 1.15 µM). Besides, the MIC is 0.013 mg/L (≈ 0.0375 µM) in the assay on Enterobacter cloacae; 0.025 mg/L (≈ 0.0722 µM) with Klebsiella pneumoniae; 2 mg/L (≈ 5.77 µM) in [14]; 0.1 mg/L (≈ 0.289 µM) in the assay with Staphylococcus aureus [10]; 0.05 mg/L (≈ 0.144 µM) in the assay on Streptococcus pyogenes [11]. Moreover, the ED50 with Streptococcus pyogenes [2] was 6 mg/kg; in the assay on Streptococcus pyogenes [5] it was 110 mg/kg; in the assay with Escherichia coli [6], 0.7 mg/kg; in the assay with Escherichia coli [9] it was 8 mg/kg. In the assay with Bacteria [12], the Geometric mean MIC over Gram-negative bacteria (µg/mL) stood at 0.038. For the same compound, in the assay with Bacteria [15], the “Geometric mean MIC over Gram-positive bacteria (µg/mL)” value is given as 0.044.
For `O=C(O)c1cn(C2CC2)c2c(Cl)c(N3CCNCC3)c(F)cc2c1=O`, the MIC with Staphylococcus aureus [1] is 0.05 mg/L (≈ 0.137 µM); with Enterococcus faecalis it was 0.4 mg/L (≈ 1.09 µM); in the assay with Streptococcus pneumoniae [3] it was 0.1 mg/L (≈ 0.273 µM); in the assay on Bacteria [4], 0.1 mg/L (≈ 0.273 µM); with Escherichia coli [13], 0.025 mg/L (≈ 0.0683 µM); in the assay on Pseudomonas aeruginosa, 0.4 mg/L (≈ 1.09 µM). The MIC came to 0.025 mg/L (≈ 0.0683 µM) in the assay with Enterobacter cloacae; 0.05 mg/L (≈ 0.137 µM) in the assay with Klebsiella pneumoniae; 0.5 mg/L (≈ 1.37 µM) in [14]; 0.1 mg/L (≈ 0.273 µM) in the assay with Staphylococcus aureus [10]; 0.2 mg/L (≈ 0.547 µM) in the assay with Streptococcus pyogenes [11]. In the assay on Bacteria [12], the Geometric mean MIC over Gram-negative bacteria (µg/mL) turned out to be 0.066. Also, the ED50 was found to be 0.4 mg/kg in the assay with Escherichia coli [6] and 0.8 mg/kg with Escherichia coli [9]. The “Geometric mean MIC over Gram-positive bacteria (µg/mL)” value with Bacteria [15] is reported as 0.13.
Regarding `CC1CN(c2c(F)cc3c(=O)c(C(=O)O)cn(C4CC4)c3c2F)CC(C)N1` (stereo not given), the MIC is 0.05 mg/L (≈ 0.132 µM) with Staphylococcus aureus [1]; 0.4 mg/L (≈ 1.06 µM) in the assay with Enterococcus faecalis; 0.4 mg/L (≈ 1.06 µM) in the assay with Streptococcus pneumoniae [3]; 0.2 mg/L (≈ 0.53 µM) with Bacteria [4]; 0.05 mg/L (≈ 0.132 µM) in the assay with Escherichia coli [13]; 0.4 mg/L (≈ 1.06 µM) in the assay on Pseudomonas aeruginosa. Moreover, the MIC in the assay with Enterobacter cloacae is 0.05 mg/L (≈ 0.132 µM); in the assay on Klebsiella pneumoniae, 0.1 mg/L (≈ 0.265 µM); in assay [14], 2.5 mg/L (≈ 6.62 µM); in the assay on Staphylococcus aureus [10] it was 0.2 mg/L (≈ 0.53 µM); in the assay with Streptococcus pyogenes [11], 0.4 mg/L (≈ 1.06 µM). For the same compound, the Geometric mean MIC over Gram-negative bacteria (µg/mL) in the assay on Bacteria [12] was determined as 0.11. Besides, in the assay with Escherichia coli [6], the ED50 is 0.4 mg/kg. In the assay with Bacteria [15], the “Geometric mean MIC over Gram-positive bacteria (µg/mL)” value is recorded as 0.23. In addition, the PD50 with Escherichia coli [9] amounted to 0.8 mg/kg.
Regarding `CC1CN(c2c(F)cc3c(=O)c(C(=O)O)cn(C4CC4)c3c2Cl)CCN1` (stereo not given), the MIC stood at 0.05 mg/L (≈ 0.132 µM) with Staphylococcus aureus [1]; 0.2 mg/L (≈ 0.527 µM) in the assay with Enterococcus faecalis; 0.2 mg/L (≈ 0.527 µM) in the assay with Streptococcus pneumoniae [3]; 0.2 mg/L (≈ 0.527 µM) in the assay with Bacteria [4]; 0.025 mg/L (≈ 0.0658 µM) in the assay with Escherichia coli [13]; 0.8 mg/L (≈ 2.11 µM) in the assay on Pseudomonas aeruginosa. Besides, the MIC in the assay on Enterobacter cloacae worked out at 0.025 mg/L (≈ 0.0658 µM); in the assay with Klebsiella pneumoniae it was 0.05 mg/L (≈ 0.132 µM); in assay [14], 2.5 mg/L (≈ 6.58 µM); with Staphylococcus aureus [10], 0.2 mg/L (≈ 0.527 µM); with Streptococcus pyogenes [11], 0.2 mg/L (≈ 0.527 µM). Further, the ED50 amounted to 3 mg/kg in the assay with Streptococcus pyogenes [2], 6 mg/kg with Streptococcus pyogenes [5], 0.2 mg/kg with Escherichia coli [6] and 0.6 mg/kg in the assay with Escherichia coli [9]. The Geometric mean MIC over Gram-negative bacteria (µg/mL) with Bacteria [12] worked out at 0.087. In addition, the “Geometric mean MIC over Gram-positive bacteria (µg/mL)” value in the assay on Bacteria [15] amounted to 0.15.

For the origin of these results see ChEMBL document CHEMBL1125826, “Synthesis and biological activity of 5-amino- and 5-hydroxyquinolones, and the overwhelming influence of the remote N1-substituent in determining the structure-activity relationship” (1991).
